Test results reported in ChEMBL document CHEMBL3407351, “Pyrido-imidazodiazepinones as a new class of reversible inhibitors of human kallikrein 7” (Eur J Med Chem, 2015).
The source made the active and inactive calls. The rule behind the calls is not given here.

Tests used:
Kallikrein-7 [1] = biological target: T1, Kallikrein-7 (Homo sapiens, UniProt P49862); experiment: Inhibition of human KLK7 using Suc-Leu-Leu-Val-Tyr-AMC as substrate at 50 uM after 15 mins by fluorescence assay relative to control
Target sequence in this assay (P49862 30-253 limits assumed): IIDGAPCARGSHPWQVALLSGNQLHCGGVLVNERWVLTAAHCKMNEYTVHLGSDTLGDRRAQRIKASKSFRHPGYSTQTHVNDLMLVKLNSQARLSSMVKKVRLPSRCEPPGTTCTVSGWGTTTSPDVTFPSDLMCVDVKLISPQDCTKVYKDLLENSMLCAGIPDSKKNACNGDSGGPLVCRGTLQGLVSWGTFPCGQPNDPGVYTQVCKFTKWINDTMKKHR

Kallikrein-7 [2] = biological target: T1, Kallikrein-7; experiment: Inhibition of human KLK7 using Suc-Leu-Leu-Val-Tyr-AMC as substrate after 15 mins by fluorescence assay
Procedure, shortened: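 Recombinant KLK7 at 7.6 nM, final, with 40 µM Suc-LLVY-AMC in pH 8.0 buffer of 50 mM Tris-HCl, 0.01% Tween 20, 1 M NaCl, 2% DMSO. Enzyme preincubated 15 min with compound, then hydrolysis followed for 15 min at 37 °C, ex 360 / em 460 nm. Run in triplicate. Initial rates taken relative to untreated enzyme; IC50 fitted to hyperbolic or Hill equation.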
Target sequence in this assay (P49862 whole entry): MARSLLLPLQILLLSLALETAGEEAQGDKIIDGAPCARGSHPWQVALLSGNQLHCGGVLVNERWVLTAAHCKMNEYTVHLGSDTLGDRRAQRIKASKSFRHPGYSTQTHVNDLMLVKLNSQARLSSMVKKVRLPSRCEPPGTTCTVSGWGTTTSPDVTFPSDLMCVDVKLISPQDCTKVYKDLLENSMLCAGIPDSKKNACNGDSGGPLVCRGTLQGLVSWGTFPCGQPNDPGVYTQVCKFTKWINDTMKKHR

SW-620 = experiment: Cytotoxicity against human SW620 cells assessed as cell death after 48 to 72 hrs by XTT assay; format: functional, cell-based
Procedure, shortened: (§1)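 Cells seeded at 5000 per well in DMEM with 10% FBS, penicillin and streptomycin (100 µg/mL each), 37°C, 5% CO2. Compound in DMSO added 20 h after seeding, 1% DMSO final, DMSO-only controls. At least three wells per condition. Viability relative to DMSO; EC50 = concentration giving 50% cell death.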

HeLa = experiment: Cytotoxicity against human HeLa cells assessed as cell death after 48 to 72 hrs by XTT assay; format: functional, cell-based
Procedure, shortened: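 Cells seeded at 5000/well in DMEM with 10% FBS, penicillin and streptomycin, 37 °C, 5% CO2. Compounds in DMSO added 20 h later, final DMSO 1%; screened at 100 µM, then over a concentration range, at least three wells per condition. Absorbance read at 485 nm after 3 h, viability given relative to DMSO controls, EC50 taken as 50% cell death.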

[3] = Cytotoxicity against human PC3 cells assessed as cell death after 48 to 72 hrs by XTT assay; format: functional, cell-based, PC-3; procedure, shortened: as §1
Kallikrein-7 [4] = biological target: T1, Kallikrein-7; experiment: Competitive inhibition of human KLK7 using Suc-Leu-Leu-Val-Tyr-AMC as substrate by Lineweaver-Burk plot analysis
Target sequence in this assay (P49862 whole entry): as above

[5] = biological target: T2, Kallikrein-14 (Homo sapiens) (UniProt Q9P0G3); experiment: Inhibition of human KLK14 using Boc-Val-Pro-Arg-AMC as substrate at 50 uM after 15 mins by fluorescence assay
T2 sequence (whole entry): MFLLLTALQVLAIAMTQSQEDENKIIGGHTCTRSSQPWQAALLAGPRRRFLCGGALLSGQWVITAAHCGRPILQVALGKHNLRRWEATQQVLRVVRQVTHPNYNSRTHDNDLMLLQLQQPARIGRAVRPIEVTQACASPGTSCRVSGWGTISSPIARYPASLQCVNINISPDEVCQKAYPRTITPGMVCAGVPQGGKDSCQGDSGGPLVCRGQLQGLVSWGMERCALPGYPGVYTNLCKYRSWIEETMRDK
Procedure, shortened: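 KLK14 at 0.2 nM, final, with 10 µM Boc-VPR-AMC in pH 8.0 buffer of 50 mM Tris-HCl, 0.01% Tween 20, 1 M NaCl, 2% DMSO. Compound at 50 µM preincubated 15 min with enzyme. Fluorescence then read 15 min at 37 °C, ex 360 / em 460 nm. Percent inhibition taken from initial rates relative to control.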

[6] = biological target: T3, Kallikrein-8 (Homo sapiens) (UniProt O60259); experiment: Inhibition of human KLK8 using Boc-Val-Pro-Arg-AMC as substrate at 50 uM after 15 mins by fluorescence assay
T3 sequence (whole entry): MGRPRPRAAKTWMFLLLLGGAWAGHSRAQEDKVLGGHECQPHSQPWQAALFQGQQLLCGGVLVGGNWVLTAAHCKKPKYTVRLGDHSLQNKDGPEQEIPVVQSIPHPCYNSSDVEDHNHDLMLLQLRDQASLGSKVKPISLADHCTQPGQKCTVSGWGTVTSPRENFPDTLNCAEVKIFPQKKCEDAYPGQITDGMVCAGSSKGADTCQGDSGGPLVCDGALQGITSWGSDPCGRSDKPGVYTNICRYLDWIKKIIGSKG
Procedure, shortened: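 KLK8 at 1 nM, final, with 100 µM Boc-VPR-AMC in pH 8.0 Tris-HCl buffer containing 0.01% Tween 20 and 2% DMSO. Compound at 50 µM preincubated with enzyme 15 min. Substrate hydrolysis then monitored 15 min at 37 °C, ex 360 / em 460 nm. Initial rates compared with the untreated enzyme.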

[7] = biological target: Kallikrein-5 (Homo sapiens) (UniProt Q9Y337); experiment: Inhibition of human KLK5 using Boc-Val-Pro-Arg-AMC as substrate at 50 uM after 15 mins by fluorescence assay
Procedure, shortened: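 KLK5 at 0.6 nM, final, with 100 µM Boc-VPR-AMC in pH 8.0 buffer of 50 mM Tris-HCl, 0.01% Tween 20, 150 mM NaCl, 2% DMSO. Compound at 50 µM preincubated 15 min with enzyme. Fluorescence then read 15 min at 37 °C, ex 360 / em 460 nm. Inhibition taken from initial rates versus untreated control.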

Kallikrein-7 [8] = biological target: T1, Kallikrein-7; experiment: Reversible inhibition of human KLK7 using Suc-Leu-Leu-Val-Tyr-AMC as substrate at 50 uM preincubated for 15 mins followed by 40 fold dilution by fluorescence assay
Procedure, shortened: (§2)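 KLK7 preincubated with inhibitor, 50 µM where stated, for 15 and 60 min at pH 8.0 and 37 °C. Mixture then diluted 40-fold into buffer holding Suc-LLVY-AMC under the routine KLK7 conditions. Residual activity read fluorimetrically, ex 360 / em 460 nm, and compared with the uninhibited enzyme.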
Target sequence in this assay (P49862 30-253 limits assumed): as the sequence (P49862 30-253 limits assumed) above

Kallikrein-7 [9] = biological target: T1, Kallikrein-7; experiment: Reversible inhibition of human KLK7 using Suc-Leu-Leu-Val-Tyr-AMC as substrate preincubated for 15 to 60 mins followed by 40 fold dilution by fluorescence assay; procedure, shortened: as §2
Target sequence in this assay (P49862 30-253 limits assumed): as above

[10] = Homo sapiens, HeLa, read-out: EC50

Kallikrein-5 (Homo sapiens), sequence (Q9Y337 whole entry): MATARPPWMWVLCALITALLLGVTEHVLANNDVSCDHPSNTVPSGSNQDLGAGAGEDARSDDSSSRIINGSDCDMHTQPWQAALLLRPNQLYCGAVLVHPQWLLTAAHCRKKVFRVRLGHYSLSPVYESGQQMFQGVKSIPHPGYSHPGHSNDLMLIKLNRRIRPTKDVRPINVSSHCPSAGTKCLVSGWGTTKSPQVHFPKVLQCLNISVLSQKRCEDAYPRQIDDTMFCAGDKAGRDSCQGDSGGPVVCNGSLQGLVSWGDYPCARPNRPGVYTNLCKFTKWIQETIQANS

SMILES: O=C1c2c(nc3ccccn23)N=C(c2cc(O)ccc2O)N[C@H]1Cc1ccccc1
- inhibition (Kallikrein-7 [1]): < 30%

SMILES: Nc1nc2ccccn2c1C(=O)[C@H](Cc1ccccc1)NC(=O)c1ccccn1
- inhibition (Kallikrein-7 [1]): < 30%

SMILES: COc1ccc(C2=Nc3nc4ccccn4c3C(=O)[C@H](C)N2)cc1OC
- inhibition (Kallikrein-7 [1]): < 30%

SMILES: O=C1c2c(nc3ccccn23)N=C(c2cccnc2)N[C@H]1Cc1ccccc1
- inhibition (Kallikrein-7 [1]): < 30%

SMILES: Cc1cccc(C2=Nc3nc4ccccn4c3C(=O)[C@H](Cc3ccccc3)N2)c1
- inhibition (Kallikrein-7 [1]): < 30%

SMILES: Cc1ccccc1C1=Nc2nc3ccccn3c2C(=O)[C@H](C)N1
- inhibition (Kallikrein-7 [1]): < 30%

SMILES: Nc1nc2ccccn2c1C(=O)[C@H](Cc1ccccc1)NC(=O)c1ccc[nH]1
- inhibition (Kallikrein-7 [1]): < 30%

SMILES: COc1ccc(C2=Nc3nc4ccccn4c3C(O)[C@H](Cc3ccccc3)N2)cc1OC (some centres not stated)
- inhibition (Kallikrein-7 [1]): < 30%

SMILES: Nc1nc2ccccn2c1C(=O)[C@H](Cc1ccccc1)NC(=O)CCc1ccccc1
- inhibition (Kallikrein-7 [1]): < 30%

SMILES: Cc1ccccc1C1=Nc2nc3ccccn3c2C(=O)[C@H](Cc2cccc3ccccc23)N1
- inhibition (Kallikrein-7 [1]): < 30%

SMILES: COc1ccc(C2=Nc3nc4ccccn4c3C(=O)[C@H](Cc3ccc(O)cc3)N2)cc1OC
- inhibition (Kallikrein-7 [1]): < 30%

SMILES: Nc1nc2ccccn2c1C(=O)[C@H](Cc1ccccc1)NC(=O)Cc1ccccc1
- IC50 (Kallikrein-7 [2]): 149 µM

SMILES: COc1ccc(OC)c(C2=Nc3nc4ccccn4c3C(=O)[C@H](Cc3ccccc3)N2)c1
- EC50 (SW-620; sw-620): Not Active
- IC50 (Kallikrein-7 [2]): 80.9 µM
- EC50 (HeLa; [10]): 40 µM
- EC50 ([3]; pc-3): Not Active

SMILES: COc1ccc(C2=Nc3nc4ccccn4c3C(=O)[C@H](Cc3ccccc3)N2)cc1
- IC50 (Kallikrein-7 [2]): 72 µM

SMILES: Cc1ccc(C2=Nc3nc4ccccn4c3C(=O)[C@H](Cc3ccccc3)N2)cc1
- IC50 (Kallikrein-7 [2]): 68 µM

SMILES: COc1cccc(C2=Nc3nc4ccccn4c3C(=O)[C@H](Cc3ccccc3)N2)c1
- inhibition (Kallikrein-7 [1]): < 30%

SMILES: COc1ccccc1C1=Nc2nc3ccccn3c2C(=O)[C@H](Cc2ccccc2)N1
- inhibition (Kallikrein-7 [1]): < 30%

SMILES: Cc1ccccc1C1=Nc2nc3ccccn3c2C(=O)[C@@H](Cc2ccccc2)N1
- IC50 (Kallikrein-7 [2]): 95.9 µM

SMILES: COc1ccc(C2=Nc3nc4ccccn4c3C(=O)[C@H](Cc3ccccc3)N2)cc1OC
- EC50 (SW-620; sw-620): Not Active
- Ki (Kallikrein-7 [4]): 27 µM
- inhibition [5]: inactive
- IC50 (Kallikrein-7 [2]): 33.5 µM
- inhibition [6]: inactive
- inhibition [7]: inactive
- inhibition (Kallikrein-7 [8]): Active
- EC50 (HeLa; [10]): 24.3 µM
- EC50 ([3]; Homo sapiens, PC-3, read-out: EC50): 64.8 µM

SMILES: Nc1nc2ccccn2c1C(=O)[C@H](Cc1ccccc1)NC(=O)c1ccncc1
- inhibition (Kallikrein-7 [1]): < 30%

SMILES: COc1ccc(C2=Nc3nc4ccccn4c3C(=O)[C@H](Cc3ccc(OCc4ccccc4)cc3)N2)cc1OC
- inhibition (Kallikrein-7 [1]): < 30%

SMILES: CC(C)CC1=Nc2nc3ccccn3c2C(=O)[C@H](Cc2ccccc2)N1
- inhibition (Kallikrein-7 [1]): < 30%

SMILES: O=C1c2c(nc3ccccn23)N=C(c2cccc(O)c2)N[C@H]1Cc1ccccc1
- IC50 (Kallikrein-7 [2]): 125 µM

SMILES: Cc1ccccc1C1=Nc2nc3ccccn3c2C(=O)[C@H](Cc2ccccc2)N1
- Ki (Kallikrein-7 [4]): 50.6 µM
- inhibition [5]: inactive
- IC50 (Kallikrein-7 [2]): 57 µM
- inhibition [6]: inactive
- inhibition [7]: inactive
- inhibition (Kallikrein-7 [9]): Active
- inhibition (Kallikrein-7 [1]): > 30%

SMILES: O=C1c2c(nc3ccccn23)N=C(c2ccccc2)N[C@H]1Cc1ccccc1
- inhibition (Kallikrein-7 [1]): < 30%

SMILES: COc1ccc(C2=Nc3nc4ccccn4c3C(=O)[C@H](COCc3ccccc3)N2)cc1OC
- inhibition (Kallikrein-7 [1]): < 30%

SMILES: O=C1c2c(nc3ccccn23)N=C(c2ccccc2O)N[C@H]1Cc1ccccc1
- inhibition (Kallikrein-7 [1]): < 30%

SMILES: Nc1nc2ccccn2c1C(=O)[C@H](Cc1ccccc1)NC(=O)c1ccccc1
- inhibition (Kallikrein-7 [1]): < 30%

SMILES: O=C1Nc2nc3ccccn3c2C(=O)[C@H](Cc2ccccc2)N1
- inhibition (Kallikrein-7 [1]): < 30%

SMILES: Cc1ccccc1C(=O)N[C@@H](Cc1ccccc1)C(=O)c1c(N)nc2ccccn12
- IC50 (Kallikrein-7 [2]): 135 µM

SMILES: COc1ccc(C2=Nc3nc4ccccn4c3C(=O)[C@H](CO)N2)cc1OC
- inhibition (Kallikrein-7 [1]): < 30%

SMILES: O=C1c2c(nc3ccccn23)N=C(c2ccc([N+](=O)[O-])cc2)N[C@H]1Cc1ccccc1
- inhibition (Kallikrein-7 [1]): < 30%

SMILES: Cc1ccc(C2=Nc3nc4ccccn4c3C(=O)[C@H](Cc3ccccc3)N2)c(C)c1
- EC50 (SW-620; Homo sapiens, SW-620, read-out: EC50): 67.8 µM
- IC50 (Kallikrein-7 [2]): 83.9 µM
- EC50 (HeLa; hela): Not Active
- EC50 ([3]; pc-3): Not Active

SMILES: COc1cc(C2=Nc3nc4ccccn4c3C(=O)[C@H](Cc3ccccc3)N2)cc(OC)c1OC
- EC50 (SW-620; sw-620): Not Active
- IC50 (Kallikrein-7 [2]): 55.7 µM
- EC50 (HeLa; [10]): 53.8 µM
- EC50 ([3]; pc-3): Not Active

SMILES: O=C1c2c(nc3ccccn23)N=C(c2ccc(Br)cc2)N[C@H]1Cc1ccccc1
- inhibition (Kallikrein-7 [1]): < 30%

SMILES: Nc1nc2ccccn2c1C(=O)[C@H](Cc1ccccc1)NC(=O)/C=C/c1ccccc1
- inhibition (Kallikrein-7 [1]): < 30%

SMILES: Cc1ccccc1C1=Nc2nc3ccccn3c2C(=O)[C@H](COCc2ccccc2)N1
- inhibition (Kallikrein-7 [1]): < 30%

SMILES: COc1ccc(C2=Nc3nc4ccccn4c3C(=O)[C@H](Cc3ccccc3)N2C)cc1OC
- inhibition (Kallikrein-7 [1]): < 30%

SMILES: COc1ccc(C(=O)N[C@@H](Cc2ccccc2)C(=O)c2c(N)nc3ccccn23)cc1OC
- inhibition (Kallikrein-7 [1]): < 30%
